Tests used:
Assay type in all cases: functional
Conditions in all cases: read-out: Activity
Malme-3M = experiment: Growth inhibition of human Malme-3M cells assessed as cell growth at 10 uM incubated for 48 hrs by sulforhodamine B assay relative to control
Procedure, shortened: (§1)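 Submitted to the NCI Developmental Therapeutics Program for the NCI60 human tumour cell line panel. First screen at a single 10 µM concentration. Read-out is growth relative to untreated control cells set at 100%.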

HCT-116 = experiment: Growth inhibition of human HCT-116 cells assessed as cell growth at 10 uM incubated for 48 hrs by sulforhodamine B assay relative to control; procedure, shortened: as §1
MDA-MB-468 = experiment: Growth inhibition of human MDA-MB-468 cells assessed as cell growth at 10 uM incubated for 48 hrs by sulforhodamine B assay relative to control; procedure, shortened: as §1
U-251 = experiment: Growth inhibition of human U-251 cells assessed as cell growth at 10 uM incubated for 48 hrs by sulforhodamine B assay relative to control
Procedure, shortened: (§2)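 Run by the NCI Developmental Therapeutics Program as part of its 60-line human tumour panel. Each compound tested at a single 10 µM dose. Growth expressed as % relative to untreated control cells (100%).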

NCI-H460 = experiment: Growth inhibition of human NCI-H460 cells assessed as cell growth at 10 uM incubated for 48 hrs by sulforhodamine B assay relative to control; procedure, shortened: as §1
PC-3 = experiment: Growth inhibition of human PC-3 cells assessed as cell growth at 10 uM incubated for 48 hrs by sulforhodamine B assay relative to control; procedure, shortened: as §2
NCI/ADR-RES = experiment: Growth inhibition of human NCI/ADR-RES cells assessed as cell growth at 10 uM incubated for 48 hrs by sulforhodamine B assay relative to control; procedure, shortened: as §1
MOLT-4 = experiment: Growth inhibition of human MOLT-4 cells assessed as cell growth at 10 uM incubated for 48 hrs by sulforhodamine B assay relative to control; procedure, shortened: as §1
SNB-19 = experiment: Growth inhibition of human SNB-19 cells assessed as cell growth at 10 uM incubated for 48 hrs by sulforhodamine B assay relative to control; procedure, shortened: as §2
T47D = experiment: Growth inhibition of human T47D cells assessed as cell growth at 10 uM incubated for 48 hrs by sulforhodamine B assay relative to control; procedure, shortened: as §2
OVCAR-4 = experiment: Growth inhibition of human OVCAR-4 cells assessed as cell growth at 10 uM incubated for 48 hrs by sulforhodamine B assay relative to control; procedure, shortened: as §2
HL-60(TB) = experiment: Growth inhibition of human HL-60(TB) cells assessed as cell growth at 10 uM incubated for 48 hrs by sulforhodamine B assay relative to control
Procedure, shortened: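 Screened by the NCI Developmental Therapeutics Program on its panel of 60 human tumour cell lines. Compounds were first tested at a single 10 µM dose, and compounds active there went to dose-response curves. Growth is expressed relative to untreated control (100%). GI50 (50% of maximal proliferation inhibition) and TGI (total growth inhibition) were derived from the dose-response data.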

SK-MEL-5 = experiment: Growth inhibition of human SK-MEL-5 cells assessed as cell growth at 10 uM incubated for 48 hrs by sulforhodamine B assay relative to control; procedure, shortened: as §2
RXF 393 = experiment: Growth inhibition of human RXF 393 cells assessed as cell growth at 10 uM incubated for 48 hrs by sulforhodamine B assay relative to control; procedure, shortened: as §2
MDA-MB-435 = experiment: Growth inhibition of human MDA-MB-435 cells assessed as cell growth at 10 uM incubated for 48 hrs by sulforhodamine B assay relative to control; procedure, shortened: as §1
HCC 2998 = experiment: Growth inhibition of human HCC 2998 cells assessed as cell growth at 10 uM incubated for 48 hrs by sulforhodamine B assay relative to control
Procedure, shortened: (§3)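 NCI Developmental Therapeutics Program NCI60 panel. Compounds that were active in the 10 µM one-dose screen went on to dose–response testing. Growth at each concentration is expressed relative to untreated control (100%). GI50 (concentration giving 50% of maximal inhibition of proliferation) and TGI (concentration giving total growth inhibition) were derived from the curves.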

UO-31 = experiment: Growth inhibition of human UO-31 cells assessed as cell growth at 10 uM incubated for 48 hrs by sulforhodamine B assay relative to control; procedure, shortened: as §2
OVCAR-8 = experiment: Growth inhibition of human OVCAR-8 cells assessed as cell growth at 10 uM incubated for 48 hrs by sulforhodamine B assay relative to control; procedure, shortened: as §2
786-0 = experiment: Growth inhibition of human 786-0 cells assessed as cell growth at 10 uM incubated for 48 hrs by sulforhodamine B assay relative to control; procedure, shortened: as §3
HOP-92 = experiment: Growth inhibition of human HOP-92 cells assessed as cell growth at 10 uM incubated for 48 hrs by sulforhodamine B assay relative to control; procedure, shortened: as §1
A498 = experiment: Growth inhibition of human A498 cells assessed as cell growth at 10 uM incubated for 48 hrs by sulforhodamine B assay relative to control; procedure, shortened: as §3
KM12 = experiment: Growth inhibition of human KM12 cells assessed as cell growth at 10 uM incubated for 48 hrs by sulforhodamine B assay relative to control; procedure, shortened: as §1
MCF7 = experiment: Growth inhibition of human MCF7 cells assessed as cell growth at 10 uM incubated for 48 hrs by sulforhodamine B assay relative to control; procedure, shortened: as §1
M14 = experiment: Growth inhibition of human M14 cells assessed as cell growth at 10 uM incubated for 48 hrs by sulforhodamine B assay relative to control; procedure, shortened: as §1
COLO 205 = experiment: Growth inhibition of human COLO 205 cells assessed as cell growth at 10 uM incubated for 48 hrs by sulforhodamine B assay relative to control; procedure, shortened: as §3
HCT-15 = experiment: Growth inhibition of human HCT-15 cells assessed as cell growth at 10 uM incubated for 48 hrs by sulforhodamine B assay relative to control; procedure, shortened: as §1
A549 = experiment: Growth inhibition of human A549/ATCC cells assessed as cell growth at 10 uM incubated for 48 hrs by sulforhodamine B assay relative to control; procedure, shortened: as §3
SF-295 = experiment: Growth inhibition of human SF-295 cells assessed as cell growth at 10 uM incubated for 48 hrs by sulforhodamine B assay relative to control; procedure, shortened: as §2
ACHN = experiment: Growth inhibition of human ACHN cells assessed as cell growth at 10 uM incubated for 48 hrs by sulforhodamine B assay relative to control
Procedure, shortened: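 NCI Developmental Therapeutics Program NCI60 human tumour cell line panel, one-dose primary screen with every compound at 10 µM. Growth is expressed as % of untreated control cells (100%).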

OVCAR-3 = experiment: Growth inhibition of human OVCAR-3 cells assessed as cell growth at 10 uM incubated for 48 hrs by sulforhodamine B assay relative to control; procedure, shortened: as §2
DU-145 = experiment: Growth inhibition of human DU-145 cells assessed as cell growth at 10 uM incubated for 48 hrs by sulforhodamine B assay relative to control; procedure, shortened: as §3
SF-539 = experiment: Growth inhibition of human SF-539 cells assessed as cell growth at 10 uM incubated for 48 hrs by sulforhodamine B assay relative to control; procedure, shortened: as §2
SN12C = experiment: Growth inhibition of human SN12C cells assessed as cell growth at 10 uM incubated for 48 hrs by sulforhodamine B assay relative to control; procedure, shortened: as §2

Structure (SMILES) | growth at 10 µM (Malme-3M) | growth at 10 µM (HCT-116) | growth at 10 µM (MDA-MB-468) | growth at 10 µM (U-251) | growth at 10 µM (NCI-H460) | growth at 10 µM (PC-3) | growth at 10 µM (NCI/ADR-RES) | growth at 10 µM (MOLT-4) | growth at 10 µM (SNB-19) | growth at 10 µM (T47D) | growth at 10 µM (OVCAR-4) | growth at 10 µM (HL-60(TB)) | growth at 10 µM (SK-MEL-5) | growth at 10 µM (RXF 393) | growth at 10 µM (MDA-MB-435) | growth at 10 µM (HCC 2998) | growth at 10 µM (UO-31) | growth at 10 µM (OVCAR-8) | growth at 10 µM (786-0) | growth at 10 µM (HOP-92) | other results
CC1(C)CCc2cc(-c3ccn(S(=O)(=O)c4ccc(C(F)(F)F)cc4)n3)ccc2O1 | 97.3% | 80.6% | 64.2% | 89.1% | 92% | 76.6% | 92.4% | 78.7% | 113% | 63.9% | 71.3% | 117% | 90.7% | 84.2% | 96.6% | 94.4% | 80.2% | 90.9% | 82.5% | 71.8% | growth at 10 µM (A498): 74.2%; growth at 10 µM (KM12): 98%; growth at 10 µM (MCF7): 84.9%; growth at 10 µM (M14): 92.5%; growth at 10 µM (COLO 205): 108%; growth at 10 µM (HCT-15): 87.4%; growth at 10 µM (A549): 79.8%; growth at 10 µM (SF-295): 87.3%; growth at 10 µM (ACHN): 101%; growth at 10 µM (OVCAR-3): 104%; growth at 10 µM (DU-145): 103%; growth at 10 µM (SF-539): 94.6%; growth at 10 µM (SN12C): 97.3%
Cc1cc(C)cc(S(=O)(=O)n2ccc(-c3ccc4c(c3)CCC(C)(C)O4)n2)c1 | 82.9% | 77.8% | 54.6% | 85.6% | 84.4% | 82.4% | 79% | 91.4% | 94.6% | 58.2% | 67.3% | 99.8% | 82.9% | 77.3% | 93.8% | 88.2% | 75% | 91% | 82.8% | 78.1% | growth at 10 µM (A498): 63%; growth at 10 µM (KM12): 82.7%; growth at 10 µM (MCF7): 81.5%; growth at 10 µM (M14): 82.7%; growth at 10 µM (COLO 205): 103%; growth at 10 µM (HCT-15): 82.3%; growth at 10 µM (A549): 80.8%; growth at 10 µM (SF-295): 85%; growth at 10 µM (ACHN): 92.8%; growth at 10 µM (OVCAR-3): 87.8%; growth at 10 µM (DU-145): 89.8%; growth at 10 µM (SF-539): 99.8%; growth at 10 µM (SN12C): 88%
CC1(C)CCc2cc(-c3ccn(S(=O)(=O)c4ccccc4)n3)ccc2O1 | 99.3% | 62.7% | 54.6% | 72.3% | 72.8% | 61.8% | 76% | 61.5% | 94.1% | 50.5% | 64.2% | 89.4% | 75.7% | 81.7% | 79% | 83.2% | 63.6% | 84.3% | 74.5% | 60% | growth at 10 µM (A498): 65.4%; growth at 10 µM (KM12): 71.5%; growth at 10 µM (MCF7): 76.1%; growth at 10 µM (M14): 61%; growth at 10 µM (COLO 205): 96.1%; growth at 10 µM (HCT-15): 64.9%; growth at 10 µM (A549): 77.6%; growth at 10 µM (SF-295): 81.4%; growth at 10 µM (ACHN): 90.1%; growth at 10 µM (OVCAR-3): 81.4%; growth at 10 µM (DU-145): 85.6%; growth at 10 µM (SF-539): 92.8%; growth at 10 µM (SN12C): 98.8%
COc1ccc(S(=O)(=O)n2ccc(-c3ccc4c(c3)CCC(C)(C)O4)n2)cc1OC | 114% | 61.5% | 28.4% | 79.5% | 69.6% | 69.5% | 56.5% | 63.8% | 87.4% | 43.7% | 46% | 94.7% | 28.2% | 75.1% | 79.6% | 78.9% | 68.5% | 74.6% | 79.4% | 58.3% | growth at 10 µM (A498): 52.8%; growth at 10 µM (KM12): 71.4%; growth at 10 µM (MCF7): 64.3%; growth at 10 µM (M14): 81.9%; growth at 10 µM (COLO 205): 87.1%; growth at 10 µM (HCT-15): 71.9%; growth at 10 µM (A549): 67.1%; growth at 10 µM (SF-295): 63%; growth at 10 µM (ACHN): 78%; growth at 10 µM (OVCAR-3): 70.9%; growth at 10 µM (DU-145): 82.6%; growth at 10 µM (SF-539): 97.2%; growth at 10 µM (SN12C): 83.1%
